Laboratory results as given in ChEMBL document CHEMBL3407434, “Antivascular and anti-parasite activities of natural and hemisynthetic flavonoids from New Caledonian Gardenia species (Rubiaceae)” (Eur J Med Chem, 2015).

Experiments:
[1] = system: Trypanosoma brucei gambiense; assay: Antitrypanosomal activity against Trypanosoma brucei gambiense Feo assessed as parasite growth inhibition at 10 uM after 72 hrs by fluorescence assay relative to control; type: functional; conditions: read-out: GI
Outline: (§1)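 Bloodstream-form T. b. gambiense Feo at 10^5 parasites/mL, screened at 50 and 10 µM in triplicate. Incubated 72 h at 37 °C under 5% CO2. Values are percent of untreated controls. Pentamidine served as positive control.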

[2] = Cytotoxicity against rat L6 cells assessed as viable cells at 1 uM after 72 hrs by MTT assay relative to control; type: cell-based; conditions: read-out: Activity
Outline: (§2)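 L6 rat skeletal myoblasts, about 4 × 10^4 cells/well, dosed 24 h after seeding at 10 and 1 µM, in triplicate. After 72 h, MTT was added for 2 h, formazan was dissolved in detergent for 2 h at room temperature in the dark, and absorbance was read at 570 nm. Results are given as percent viable cells.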

B16 = assay: Cytotoxicity against mouse B16 cells assessed as cell viability after 48 hrs by MTT assay; type: cell-based; conditions: B16, 48 h
Outline: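 B16 murine melanoma cells, 5000/well, treated 24 h after plating. Compounds were tested at 0.01 to 100 µM final (DMSO stock 2.5 mg/mL), in triplicate, for 48 h at 37 °C under 5% CO2.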

Leishmania amazonensis = assay: Leishmanicidal activity against promastigote stage of Leishmania amazonensis MHOM/BR/PH8 after 48 hrs by MTT assay; type: functional, organism-based; conditions: MHOM/BR/PH8, 48 h
Outline: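 L. amazonensis MHOM/BR/PH8 promastigotes in Schneider's medium with 20% heat-inactivated FCS, at 10^5 per well in log phase. MTT was added for 4 h at 37 °C, formazan dissolved in DMSO and read at 570 nm. Amphotericin B was the reference drug.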

Plasmodium falciparum [3] = assay: Antiplasmodial activity against Plasmodium falciparum FcB1/Columbia infected in human red blood cells assessed as parasite growth inhibition at 10 uM after 48 hrs by [3H]-hypoxanthine incorporation assay relative to control; type: functional; conditions: read-out: GI
Outline: (§3)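 P. falciparum FcB1 (Colombia) grown in human red cells, in triplicate. Screened at 50 and 10 µM in 96-well plates for 48 h at 37 °C under reduced oxygen, then [3H]-hypoxanthine was added and incorporation counted. Counts per minute are given as percent of untreated controls.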

[4] = system: Trypanosoma brucei gambiense; assay: Antitrypanosomal activity against Trypanosoma brucei gambiense Feo assessed as parasite growth inhibition at 50 uM after 72 hrs by fluorescence assay relative to control; type: functional; conditions: read-out: GI; outline: as §1
[5] = Antivascular activity in human EAhy926 cells assessed as concentration require to adopt rounding shape after 2 hrs by microscopic analysis; type: functional, EA.hy 926
[6] = Cytotoxicity against rat L6 cells assessed as viable cells at 10 uM after 72 hrs by MTT assay relative to control; type: cell-based; conditions: read-out: Activity; outline: as §2
[7] = system: Trypanosoma brucei gambiense; assay: Antitrypanosomal activity against Trypanosoma brucei gambiense Feo assessed as parasite growth inhibition after 72 hrs by fluorescence assay; type: functional, organism-based
Outline: as §1, with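 “CO2. Resazurin (45 µM final) was added for 4 h at 37 °C, followed by 22 h at room temperature, and fluorescence read at ex 535/em 590 nm.” for “CO2.”, “controls. […]” for “controls.”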

Tubulin = assay: Inhibition of tubulin (unknown origin) polymerization preincubated for 45 mins followed by GTP addition measured after 2 hrs by fluorescence assay; type: protein-complex assay, Homo sapiens
Tubulin (Homo sapiens) = Tubulin (Homo sapiens) (UniProt P68371+Q9H4B7+P0DPH7+P68366+Q13509+Q71U36+P04350+Q3ZCM7+P07437+P68363+Q9BQE3+Q6PEY2+Q13885+Q9BVA1+Q9BUF5); assay: Inhibition of tubulin (unknown origin) polymerization at 30 uM preincubated for 45 mins followed by GTP addition measured after 2 hrs by fluorescence assay relative to control; type: protein-complex assay
Plasmodium falciparum [8] = assay: Antiplasmodial activity against Plasmodium falciparum FcB1/Columbia infected in human red blood cells assessed as parasite growth inhibition after 48 hrs by [3H]-hypoxanthine incorporation assay; type: functional, organism-based
Outline: as §3, with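 “controls. Selected compounds were then re-run at 100 to 0.195 µM, with IC50 taken from sigmoidal inhibition curves.” for “controls.”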

## COc1ccc(-c2oc3cc(OC)cc(O)c3c(=O)c2OC)cc1
[1]
  inhibition of growth at 10 µM: 4.6%
[2]
  viability at 72 h, 1 µM: 99.1%
B16
  IC50: > 100 µM
Leishmania amazonensis
  IC50: 33 µM
Plasmodium falciparum [3]
  inhibition of growth at 10 µM: 3.9%
[4]
  inhibition of growth at 50 µM: 19.9%
[5]
  Activity: 100 µM
[6]
  viability at 72 h, 10 µM: 100%

## N=C(N)c1ccc(OCCCCCOc2ccc(C(=N)N)cc2)cc1 [PENTAMIDINE]
[7]
  IC50: 0.007 µM

## COc1cc(-c2oc3cc(O)c(OC)c(O)c3c(=O)c2OC)cc(O)c1OC
[1]
  inhibition of growth at 10 µM: 37.8%
[2]
  viability at 72 h, 1 µM: 97.6%
B16
  IC50: 33.9 µM
Leishmania amazonensis
  IC50: 10.2 µM
Plasmodium falciparum [3]
  inhibition of growth at 10 µM: 0%
Tubulin
  IC50: 17.8 µM
[4]
  inhibition of growth at 50 µM: 82.6%
[5]
  Activity: 1.6 µM
[6]
  viability at 72 h, 10 µM: 44.2%
Tubulin (Homo sapiens)
  inhibition: 99%

## COc1ccc(-c2oc3cc(O)c(OC)c(O)c3c(=O)c2OC)cc1 [SANTIN]
[1]
  inhibition of growth at 10 µM: 33.2%
[2]
  viability at 72 h, 1 µM: 90.9%
B16
  IC50: 45.7 µM
Leishmania amazonensis
  IC50: 63.1 µM
Plasmodium falciparum [3]
  inhibition of growth at 10 µM: 0%
Tubulin
  IC50: 5.7 µM
[4]
  inhibition of growth at 50 µM: 83.1%
[5]
  Activity: 12.5 µM
[6]
  viability at 72 h, 10 µM: 40.8%
Tubulin (Homo sapiens)
  inhibition: 100%

## COc1ccc(-c2oc3cc(OC)c(OC)c(OC)c3c(=O)c2OC)cc1
[1]
  inhibition of growth at 10 µM: 29.4%
[2]
  viability at 72 h, 1 µM: 88.3%
B16
  IC50: > 100 µM
Leishmania amazonensis
  IC50: 37.2 µM
Plasmodium falciparum [3]
  inhibition of growth at 10 µM: 0%
[4]
  inhibition of growth at 50 µM: 24.9%
[5]
  Activity: 50 µM
[6]
  viability at 72 h, 10 µM: 93.6%

## COc1cc(-c2oc3cc(OC)c(OC)c(O)c3c(=O)c2OC)cc(OC)c1OC
[1]
  inhibition of growth at 10 µM: 17.6%
[2]
  viability at 72 h, 1 µM: 99.2%
B16
  IC50: 11.5 µM
Leishmania amazonensis
  IC50: 21.8 µM
Plasmodium falciparum [3]
  inhibition of growth at 10 µM: 21.7%
[4]
  inhibition of growth at 50 µM: 40.5%
[5]
  Activity: >100 µM
[6]
  viability at 72 h, 10 µM: 53.5%

## COc1ccc(-c2oc3cc(O)c(OC)c(O)c3c(=O)c2OC)cc1OC
[1]
  inhibition of growth at 10 µM: 76.2%
[2]
  viability at 72 h, 1 µM: 99.7%
B16
  IC50: 28.9 µM
Leishmania amazonensis
  IC50: 8.15 µM
Plasmodium falciparum [3]
  inhibition of growth at 10 µM: 21.3%
Tubulin
  IC50: 19.3 µM
[4]
  inhibition of growth at 50 µM: 99.8%
[5]
  Activity: 25 µM
[6]
  viability at 72 h, 10 µM: 94.7%
Tubulin (Homo sapiens)
  inhibition: 75.1%

## COc1c(O)c(OC)c2oc(-c3ccc(O)cc3)c(OC)c(=O)c2c1O
[1]
  inhibition of growth at 10 µM: 14.6%
[2]
  viability at 72 h, 1 µM: 88.4%
B16
  IC50: > 100 µM
Leishmania amazonensis
  IC50: 27.3 µM
Plasmodium falciparum [3]
  inhibition of growth at 10 µM: 0.6%
[4]
  inhibition of growth at 50 µM: 50.7%
[5]
  Activity: >100 µM
[6]
  viability at 72 h, 10 µM: 80.4%

## COc1ccc(/C=C\c2cc(OC)c(OC)c(OC)c2)cc1O [COMBRETASTATIN A4]
[5]
  Activity: 0.27 µM

## COc1cc(O)c2c(=O)c(OC)c(-c3ccc(O)cc3)oc2c1 [KUMATAKENIN]
[1]
  inhibition of growth at 10 µM: 25.2%
[2]
  viability at 72 h, 1 µM: 81.3%
B16
  IC50: 57.5 µM
Leishmania amazonensis
  IC50: 22.9 µM
Plasmodium falciparum [3]
  inhibition of growth at 10 µM: 7.2%
[4]
  inhibition of growth at 50 µM: 26.4%
[5]
  Activity: 50 µM
[6]
  viability at 72 h, 10 µM: 38.7%

## COc1c(O)cc2oc(-c3ccc(O)cc3)c(OC)c(=O)c2c1O [3,6-DIMETHOXY KAEMPFEROL]
[1]
  inhibition of growth at 10 µM: 40.7%
[2]
  viability at 72 h, 1 µM: 86.2%
B16
  IC50: 74.1 µM
Leishmania amazonensis
  IC50: 8.07 µM
Plasmodium falciparum [3]
  inhibition of growth at 10 µM: 0%
[4]
  inhibition of growth at 50 µM: 88.8%
[5]
  Activity: >100 µM
[6]
  viability at 72 h, 10 µM: 73.5%

## COc1c(-c2ccc(O)cc2)oc2cc(O)cc(O)c2c1=O [ISOKAEMPFERIDE]
[1]
  inhibition of growth at 10 µM: 36.6%
[2]
  viability at 72 h, 1 µM: 85%
B16
  IC50: 75.8 µM
Leishmania amazonensis
  IC50: 14.3 µM
Plasmodium falciparum [3]
  inhibition of growth at 10 µM: 2.9%
[4]
  inhibition of growth at 50 µM: 93.4%
[5]
  Activity: >100 µM
[6]
  viability at 72 h, 10 µM: 61%

## CC(=O)Oc1ccc(-c2oc3cc(OC(C)=O)cc(O)c3c(=O)c2OC(C)=O)cc1
[1]
  inhibition of growth at 10 µM: 0%
[2]
  viability at 72 h, 1 µM: 90.2%
B16
  IC50: 39.8 µM
Leishmania amazonensis
  IC50: 12.3 µM
Plasmodium falciparum [3]
  inhibition of growth at 10 µM: 7.6%
[4]
  inhibition of growth at 50 µM: 5.6%
[5]
  Activity: >100 µM
[6]
  viability at 72 h, 10 µM: 94.8%

## COc1cc(-c2oc3cc(OC)c(OC)c(OC)c3c(=O)c2OC)cc(OC)c1OC
[1]
  inhibition of growth at 10 µM: 25.9%
[2]
  viability at 72 h, 1 µM: 93.8%
B16
  IC50: > 100 µM
Leishmania amazonensis
  IC50: 31.6 µM
Plasmodium falciparum [3]
  inhibition of growth at 10 µM: 35%
Plasmodium falciparum [8]
  IC50: 5.8 µM
  IC90: 10.8 µM
[4]
  inhibition of growth at 50 µM: 72.4%
[5]
  Activity: >100 µM
[6]
  viability at 72 h, 10 µM: 81.2%

## COc1ccc(-c2oc3cc(OC)c(OC)c(O)c3c(=O)c2OC)cc1
[1]
  inhibition of growth at 10 µM: 18.3%
[2]
  viability at 72 h, 1 µM: 85.3%
B16
  IC50: > 100 µM
Leishmania amazonensis
  IC50: 14.8 µM
Plasmodium falciparum [3]
  inhibition of growth at 10 µM: 0%
[4]
  inhibition of growth at 50 µM: 8%
[5]
  Activity: >100 µM
[6]
  viability at 72 h, 10 µM: 96.5%

## C[C@@H]1[C@H](O)[C@@H](C)/C=C/C=C/C=C/C=C/C=C/C=C/C=C/[C@H](O[C@@H]2O[C@H](C)[C@@H](O)[C@H](N)[C@@H]2O)C[C@@H]2O[C@](O)(C[C@@H](O)C[C@@H](O)[C@H](O)CC[C@@H](O)C[C@@H](O)CC(=O)O[C@H]1C)C[C@H](O)[C@H]2C(=O)O [AMPHOTERICIN B]
Leishmania amazonensis
  IC50: 0.0725 µM

## COc1cc(-c2oc3cc(O)c(OC)c(O)c3c(=O)c2OC)cc(OC)c1OC
[1]
  inhibition of growth at 10 µM: 42.9%
[2]
  viability at 72 h, 1 µM: 96.1%
B16
  IC50: 91.2 µM
Leishmania amazonensis
  IC50: 9.65 µM
Plasmodium falciparum [3]
  inhibition of growth at 10 µM: 13.2%
Tubulin
  IC50: 21.4 µM
[4]
  inhibition of growth at 50 µM: 38.1%
[5]
  Activity: 12.5 µM
[6]
  viability at 72 h, 10 µM: 78.2%
Tubulin (Homo sapiens)
  inhibition: 69.9%

## O=c1c(O)c(-c2ccc(O)cc2)oc2cc(O)cc(O)c12 [KAEMPFEROL]
[1]
  inhibition of growth at 10 µM: 55.1%
[2]
  viability at 72 h, 1 µM: 93.8%
B16
  IC50: 53.7 µM
Leishmania amazonensis
  IC50: 27.6 µM
Plasmodium falciparum [3]
  inhibition of growth at 10 µM: 0%
[4]
  inhibition of growth at 50 µM: 86.5%
[5]
  Activity: >100 µM
[6]
  viability at 72 h, 10 µM: 100%
